Measured values as given in ChEMBL document CHEMBL2046337, “Inhibitors for Bacterial Cell-Wall Recycling” (ACS Med Chem Lett, 2012).
Active and inactive are the calls of the source. The calls are words filed in the database; no cut-off is given here.

T1: Membrane-bound lytic murein transglycosylase B (Escherichia coli (strain K12), UniProt P41052)
T1 sequence (P41052 whole entry): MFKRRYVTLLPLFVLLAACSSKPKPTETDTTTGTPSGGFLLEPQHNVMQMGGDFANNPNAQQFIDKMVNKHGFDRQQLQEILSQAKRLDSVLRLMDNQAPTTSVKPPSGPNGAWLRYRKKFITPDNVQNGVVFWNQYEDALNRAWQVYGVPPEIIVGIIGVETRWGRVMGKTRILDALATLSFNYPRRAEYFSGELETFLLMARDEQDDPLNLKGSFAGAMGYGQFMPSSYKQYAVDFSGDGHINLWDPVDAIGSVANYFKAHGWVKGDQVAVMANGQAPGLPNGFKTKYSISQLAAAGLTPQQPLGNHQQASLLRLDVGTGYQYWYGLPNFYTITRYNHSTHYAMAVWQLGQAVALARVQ


Key:
[1] = target: Beta-hexosaminidase (Pseudomonas aeruginosa (strain ATCC 15692 / PAO1 / 1C / PRS 101 / LMG12228), UniProt Q9HZK0); experiment: Competitive inhibition of Pseudomonas aeruginosa PAO1 NagZ using PNP-GlcNAc as substrate assessed as release of 4-nitrophenolate ion after 4 mins by spectrophotometric analysis
Procedure, shortened: (§1)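 His-tagged NagZ, purified by Ni-affinity, at 40 nM in PBS pH 7.4 (500 µL reaction). Substrate was PNP-GlcNAc at 0.1–1 mM. 4-Nitrophenolate release was followed at 400 nm for 4 min at 25 °C, in triplicate.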

[2] = target: Beta-hexosaminidase (Pseudomonas aeruginosa (strain ATCC 15692 / PAO1 / 1C / PRS 101 / LMG12228)) (UniProt Q9HZK0); experiment: Inhibition of Pseudomonas aeruginosa PAO1 NagZ using PNP-GlcNAc as substrate assessed as release of 4-nitrophenolate ion after 4 mins by spectrophotometric analysis; procedure, shortened: as §1
[3] = target: T1, Membrane-bound lytic murein transglycosylase B; experiment: Binding affinity to Escherichia coli K12 MG1655 His6x-tagged MltB lytic transglycosylase assessed as intrinsic fluorescence of tryptophan and/or tyrosine residues of enzyme; set-up: species or system Escherichia coli K-12
Procedure, shortened: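 MltB at 0.25 μM in 50 mM HEPES pH 7.6, 0.20 M NaCl, Brij-35, titrated with aliquots of 42 mM aqueous compound stock; equilibrated at 25 °C with stirring after each addition. Emission read at 334.06 nm (excitation 280 nm, scan 290-450 nm), corrected for dilution. Kd from fit to one-site saturation model, with or without a non-specific binding term.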

[4] = Ratio of Kcat to Km for NagZ expressed in Escherichia coli BL21 DE3 after 35 mins by HPLC analysis
[5] = Activity at NagZ expressed in Escherichia coli BL21 DE3 after 35 mins by HPLC analysis
[6] = substrate: CO[C@@H]1O[C@H](CO)[C@@H](O[C@@H]2O[C@H](CO)[C@@H](O)[C@H](O)[C@H]2NC(C)=O)[C@H](O[C@H](C)C(=O)N[C@@H](C)C(=O)N[C@H](CCC(=O)N[C@@H](CCC[C@@H](N)C(=O)O)C(=O)N[C@H](C)C(=O)N[C@H](C)C(=O)O)C(=O)O)[C@H]1NC(C)=O; experiment: Ratio of Kcat to Km for Pseudomonas aeruginosa PAO1 NagZ after 35 mins by HPLC analysis
Procedure, shortened: (§2)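 His-tagged NagZ (pET28a, expressed in E. coli BL21 star (DE3), Ni-affinity purified) at 40 nM in PBS pH 7.4. Substrate was GlcNAc-anhMurNAc-pentapeptide or GlcNAc-MurNAc-pentapeptide at 0.15–0.9 mM, 25 °C, 35 min. Reactions were stopped with two volumes of 0.075% TFA. Substrate and product were quantified by C18 reversed-phase HPLC against an internal standard (Nα,Nε-diacetyl-L-Lys-D-Ala-D-Ala).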

[7] = substrate: CO[C@@H]1O[C@H](CO)[C@@H](O[C@@H]2O[C@H](CO)[C@@H](O)[C@H](O)[C@H]2NC(C)=O)[C@H](O[C@H](C)C(=O)N[C@@H](C)C(=O)N[C@H](CCC(=O)N[C@@H](CCC[C@@H](N)C(=O)O)C(=O)N[C@H](C)C(=O)N[C@H](C)C(=O)O)C(=O)O)[C@H]1NC(C)=O; experiment: Activity at Pseudomonas aeruginosa PAO1 NagZ after 35 mins by HPLC analysis; procedure, shortened: as §2

| Molecule | Ki [1] | inhibition [2] | Kd [3] | further results |
| --- | --- | --- | --- | --- |
| CC(=O)N[C@H]1CN[C@H](CO)[C@@H](O)[C@@H]1O[C@H](C)C(=O)N[C@@H](C)C(=O)N[C@H](CCC(=O)O)C(=O)O | 33 µM | Active | 1010 µM | – |
| CC(=O)N[C@H]1CN[C@H](CO)[C@@H](O)[C@@H]1O[C@H](C)C(=O)O | 51 µM | Active | 1000 µM | – |
| CC(=O)N[C@H]1CN[C@H](CO)[C@@H](O)[C@@H]1O | 0.3 µM | – | 174 µM | – |
| CC(=O)N[C@H]1[C@H](O[C@H]2[C@H](O[C@H](C)C(=O)N[C@@H](C)C(=O)N[C@H](CCC(=O)N[C@@H](CCC[C@@H](N)C(=O)O)C(=O)N[C@H](C)C(=O)N[C@H](C)C(=O)O)C(=O)O)[C@@H](NC(C)=O)[C@@H]3OC[C@H]2O3)O[C@H](CO)[C@@H](O)[C@@H]1O | – | – | – | kcat/Km [4]: 6.3 ×10⁴ /M/s; Km [5]: 104 µM; kcat [5]: 6.6 s⁻¹ |
| CC(=O)N[C@H]1CN[C@H](CO)[C@@H](O)[C@@H]1O[C@H](C)C(=O)N[C@@H](C)C(=O)O | 35 µM | Active | 189 µM | – |
| Beta-hexosaminidase (Pseudomonas aeruginosa (strain ATCC 15692 / PAO1 / 1C / PRS 101 / LMG12228)), Q9HZK0 (protein) MQGSLMLDIGGTWLTAEDRQILRHPEVGGLIIFARNIEHPAQVRELCAAIRAIRPDLLLAVDQEGGRVQRLRQGFVRLPAMRAIADNPNAEELAEHCGWLMATEVQAVGLDLSFAPVLDLDHQRSAVVGSRAFEGDPERAALLAGAFIRGMHAAGMAATGKHFPGHGWAEADSHVAIPEDARSLEEIRRSDLVPFARLAGQLDALMPAHVIYPQVDPQPAGFSRRWLQEILRGELKFDGVIFSDDLSMAGAHVVGDAASRIEAALAAGCDMGLVCNDRASAELALAALQRLKVTPPSRLQRMRGKGYANTDYRQQPRWLEALSALRAAQLID | – | – | – | kcat/Km [6]: 0.5 ×10⁴ /M/s; Km [7]: 165 µM; kcat [7]: 0.77 s⁻¹ |
